Sequences and labels used below:
B1: tRNA (parent)
chain: GUUCCGUUGGCGUAAUGGUAACGCGUCUCCCUCCUAAGGAGAAGACUGCGGGUUCGAGUCCCGUACGGAACG

This sample holds only a part of the variants without activity.

This note sets out measurements from the RNAGym collection of RNA variant scans (doi:10.1126/science.aae0568).

The series covers variants of B1. The series can be described thus: yeast fitness relative to wild type (ratio to wild type); higher = fitter; tRNA-Arg(CCU), competitive growth, 37 C, YPD. The procedure, abridged:
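Start and end populations of a pooled competition were compared by 100-nucleotide paired-end sequencing of gene amplicons. The Saccharomyces cerevisiae strains carried tRNA-Arg(CCU) gene variants at the native genomic locus, synthesised with a 3% per-site mutation rate at 69 sites, and competed in YPD at 37°C for 24 hours in six parallel replicates. Darwinian fitness relative to wild type was based on the change in genotype frequencies. Genotypes required ≥ 100 starting reads, and estimates < 0.5 were set to 0.5.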
Consider G12A U35A G51C, for which the yeast fitness is at most 0.5.
To G12A U28G C33G A69U belongs at most 0.5; to G12C C22G C29A A43G, at most 0.5; to G12A G23C C61G, at most 0.5.
On to G12C C27A A37G C49U G63A, for which the yeast fitness was at most 0.5.
Consider G12A G50A, for which the yeast fitness was 1.01.
To G12C C31G G51A C55G G68C belongs 0.627; to G12C C61A A65U, at most 0.5.
For the variant G12C C27U C33A A45C U54A, the yeast fitness was at most 0.5.
To G12C A42G belongs 0.902; to G12C C33G A36G G44C, at most 0.5; to G12A C46U G51C, at most 0.5.
As for G12C A21C U26C U28C C46G C55U, the yeast fitness is at most 0.5.
On to G12C C30U G56A, for which the yeast fitness was found to be 0.54.
To G12C G17A U28A C49A belongs at most 0.5; to G12A U28C A40C G48A, 0.61; to G12C A37C, 0.648.
For the variant G12C A21G G58C, the yeast fitness is 0.892.
To G12A G18C C33U A69C belongs 0.528.
To G12A C49U G56A C61G belongs at most 0.5; to G12C G17A A20U C34A G41C, at most 0.5.
With G12C A14C U26C A40U G41A A42C, the yeast fitness was at most 0.5.
On to G12A G56C, for which the yeast fitness was found to be 0.764.
As to G12A U32G C33U A45U C55U, the yeast fitness is at most 0.5.
On to G12C C24G C30A A43C C60U C62A, for which the yeast fitness was at most 0.5.
Turning to G12C C27A, the yeast fitness came out at 0.814.
For G12C A14U A20U G23A G68A, the yeast fitness was at most 0.5.
As for G12A U19C G23A U32C A43C, the yeast fitness is at most 0.5.
Take G12C A14G C33G G44C: the yeast fitness was at most 0.5.
To G12C A20U C30U G38A C55U C66U belongs at most 0.5; to G12C G17C C22A U32A C34A A65C, at most 0.5; to G12C G18C C55U C60G, at most 0.5.
As to G12A U13C G44C, the yeast fitness was 0.554.
G12A G44C G67A: the yeast fitness came to 0.513.
As for G12A U32C U35A G58A G68A, the yeast fitness was at most 0.5.
Take G12A U19C C34G: the yeast fitness came to 0.544.
To G12C A15G A37U A40G U54C C66G belongs 0.538; to G12A G23C C24A G25A, at most 0.5.
G12A U35A G58A C66G G68A: the yeast fitness is at most 0.5.
Take G12C A45U G58C A65U A70U: the yeast fitness was at most 0.5.
To G12C A37G G38A U47A belongs at most 0.5; to G12C A14C C24U A45U G58A A65G, at most 0.5.
G12A G18A A21U G41A C46U: the yeast fitness was 0.535.
In the case of G12C A20C C31G G51C, the yeast fitness was at most 0.5.
Turning to G12C C24A, the yeast fitness worked out at 0.685.
On to G12A G44U G68C, for which the yeast fitness is at most 0.5.
For G12A U13A A14G A21G C33U C62G, the yeast fitness was at most 0.5.
Take G12A G25A G56A: the yeast fitness is 0.599.
On to G12C A65U G68U, for which the yeast fitness came out at 0.653.
Regarding G12A G17U C49G C60U G68A, the yeast fitness is at most 0.5.
Turning to G12C A40U C49G G50A, the yeast fitness is at most 0.5.
Consider G12A G50A C60A, for which the yeast fitness was at most 0.5.
Turning to G12C A20U G25A, the yeast fitness was at most 0.5.
Regarding G12A U19C C31G, the yeast fitness is at most 0.5.
In the case of G12A G23C G56C C61G, the yeast fitness was at most 0.5.
On to G12A U16A A45U, for which the yeast fitness turned out to be 0.629.
Take G12A G18C A36C: the yeast fitness is 0.537.
To G12A U32C A42C G44C A69C belongs at most 0.5; to G12C C22G G23A A37C A43C A65U, at most 0.5; to G12C A42U C46U C55G, at most 0.5.
Consider G12A G18A C61G A70G, for which the yeast fitness was 0.682.
G12C A15U C49U: the yeast fitness is at most 0.5.
As for G12C A15C A20U U53A U59G, the yeast fitness is at most 0.5.
For G12A G18U G39A, the yeast fitness was at most 0.5.
G12C A43G G51C U59C C62G A70U: the yeast fitness is at most 0.5.
To G12A G23A U35G A36G C46U A57U belongs at most 0.5.
Consider G12A G67A, for which the yeast fitness turned out to be 0.857.
Consider G12C A21U A42U, for which the yeast fitness was 0.611.
As to G12C C27U G39A, the yeast fitness was at most 0.5.
To G12A U16C belongs 0.981; to G12A U16G, 0.815; to G12A U13C C22A U26C U47A U54G, at most 0.5.
Turning to G12A G38A C60G, the yeast fitness is at most 0.5.
With G12C A14G A15C G41A A42C G50C A70G, the yeast fitness is at most 0.5.
In the case of G12C A14U C61G U64C, the yeast fitness is at most 0.5.
Turning to G12A U28A U54C G63A A70G, the yeast fitness is at most 0.5.
Regarding G12A G50C U64C, the yeast fitness was 0.692.
To G12C C24U C30U C60A belongs at most 0.5; to G12C A45U, 0.978.
With G12C A45G, the yeast fitness came to 0.684.
As for G12A U47C A57C, the yeast fitness came out at 0.579.
With G12A G18A A21U G41A, the yeast fitness is 0.877.
To G12C A14G G18A C33G belongs at most 0.5; to G12C C27U C33A A45C U54A C62U, at most 0.5; to G12A C62U A70G, 0.69.
To G12C A14G G25A G41C C61U A70G belongs at most 0.5.
Take G12C C22G G23A A37C A43C G68A: the yeast fitness was at most 0.5.
Turning to G12A U53G G58C C61A, the yeast fitness is at most 0.5.
As for G12C C34A A70U, the yeast fitness was at most 0.5.
For the variant G12A U13C A15G U64C, the yeast fitness worked out at 0.738.
Regarding G12A U16A C27G, the yeast fitness was at most 0.5.
To G12A G52A U59C belongs at most 0.5.
As for G12C A14U C27G A45U C46G G56A, the yeast fitness is at most 0.5.
For G12C C66G, the yeast fitness turned out to be 0.657.
As to G12C C66U, the yeast fitness was found to be 0.743.
To G12C C22G G23A A37C A43C belongs 0.534.
On to G12C A20U G25A A36G, for which the yeast fitness is at most 0.5.
To G12A C49A belongs 0.67; to G12A C49G, 0.943; to G12A G44C C49G, 0.799.
For G12A G18A C27U C46U G48A, the yeast fitness was at most 0.5.
G12A U35A: the yeast fitness turned out to be 0.706.
As for G12A G48A C66U G67A, the yeast fitness is at most 0.5.
On to G12C C24U G48C A69C, for which the yeast fitness is at most 0.5.
With G12C A37U G44C, the yeast fitness turned out to be 0.538.
To G12A U32C belongs 0.914; to G12A C62U, 0.815; to G12A C62A, 0.823.
Regarding G12A G38C C46G C49G G51C C61U, the yeast fitness was at most 0.5.
As to G12A G63A G67A, the yeast fitness was at most 0.5.
As for G12C C24G C49G, the yeast fitness was at most 0.5.
As to G12A C62U G63A, the yeast fitness was at most 0.5.
On to G12C C30G A37U G41A, for which the yeast fitness is at most 0.5.
For the variant G12A G17A G18A A36G A42U C46U C55U, the yeast fitness worked out at 0.581.
Regarding G12C A20U C30U A65G A69C, the yeast fitness was at most 0.5.
Regarding G12C C31U U59A, the yeast fitness was determined as 0.6.
In the case of G12A U13G A69C, the yeast fitness was determined as 0.598.
For G12C A40G A70G, the yeast fitness came out at 0.567.
G12A C49G A69C: the yeast fitness turned out to be 0.551.
As to G12A G41C C60G A70U, the yeast fitness was at most 0.5.
For G12C A20U C22G G50A C61A, the yeast fitness was 0.567.
In the case of G12C A14C A15G A37C A57U, the yeast fitness was 0.682.
Turning to G12A U53A, the yeast fitness came out at 0.62.
To G12A C49A G52C belongs at most 0.5; to G12C A15G C24U A43G, 0.522.
Consider G12C A14G C27U C33A A45C U54A, for which the yeast fitness was at most 0.5.
Take G12A C46G A57C: the yeast fitness is at most 0.5.
To G12A C49U G67C A69G belongs at most 0.5; to G12C C33G A37G A40C C49G, at most 0.5.
G12C C22U C60U G68C: the yeast fitness is at most 0.5.
Regarding G12A G18C C27U C55A, the yeast fitness is at most 0.5.
To G12A U13C A15U belongs 0.507; to G12A G23C C55G A69C, 0.561; to G12C G17A C49A G56A, at most 0.5.
To G12C G17A C46G C49U belongs at most 0.5; to G12C G23C C49G A57U A65C, at most 0.5; to G12A G18C A42U G58A G68A, at most 0.5.
For the variant G12C A14G A15C G52C, the yeast fitness was at most 0.5.
To G12A U19A A20U A36U belongs at most 0.5; to G12C A57U, 0.663.
Take G12C A57G: the yeast fitness was 0.974.
For the variant G12C C30G A45U A69U, the yeast fitness was at most 0.5.
Take G12A U19C U28C C55G: the yeast fitness was at most 0.5.
As for G12C A42G U54G, the yeast fitness is at most 0.5.
To G12C A20C C30U C31G belongs at most 0.5; to G12C C60G, 0.641; to G12C C60U, 0.726.
For the variant G12C C46U G51C U64A, the yeast fitness was at most 0.5.
As to G12A G44A G67C, the yeast fitness was found to be 0.62.
G12C C24A C55U: the yeast fitness is at most 0.5.
With G12C C30U U59A, the yeast fitness is at most 0.5.
G12C C24U C55U: the yeast fitness turned out to be 0.564.
On to G12A G48C G68C A70U, for which the yeast fitness was at most 0.5.
Regarding G12C C33G G44C C49U, the yeast fitness came out at 0.539.
To G12C A15C belongs 0.67.
In the case of G12A G23A U35G A36G A57C C62U, the yeast fitness was at most 0.5.
To G12A C34A A43G belongs 0.531; to G12C A20U A36G C46A U54A A70U, at most 0.5; to G12A U32G C33U C55G A70G, at most 0.5.
Take G12C C33G A37G A40C C49G G67C: the yeast fitness came to 0.539.
G12A U19C A21U A69C: the yeast fitness turned out to be 0.653.
As to G12C C33G C34U A36C A43G G52A G58C U64G A65G, the yeast fitness was at most 0.5.
For the variant G12C C24U A43C, the yeast fitness is at most 0.5.
On to G12A G41A, for which the yeast fitness came out at 0.889.
To G12A G41C belongs 0.864.
Turning to G12A U19A C29G A43U C55U, the yeast fitness was at most 0.5.
Consider G12A C46U G51C A70U, for which the yeast fitness is 0.534.
